For one data set, the system named is PC-9 (Del19). The note with it: read-out: potency against Del19 (measure not given); ref [20]; cited from earlier work.
The subject of a further data set is H1975 (T790M). The note with it: read-out: potency against T790M (measure not given); ref [20]; cited from earlier work.
A further data set relates to LOVO (wild-type EGFR). As to conditions: read-out: potency in wild-type EGFR cell line (measure not given); ref [20]; cited from earlier work.
For a further data set, the system named is H1975 (L858R T790M). In words: Cell proliferation assay. Format: cell-based. The note with it: Homo sapiens, NCI-H1975, 72 h.
In data set [1] the test system is EGFR wild-type cell lines (H460, Calu-6 and LOVO) and EGFR-deficient Ba/F3 cells. In words: Cell proliferation assay, summary over the panel. Format: cell-based. The note with it: read-out: mean IC50 values.
A further data set has as its system H1975 cells. In words: Cell cycle analysis. The class given is cell-based, human. The note with it: 1 nmol/L, 24 h. The method in brief:
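H1975 cells plated at 2 × 10⁵ per well and allowed to adhere, then exposed to 1 nmol/L test compound for 24 h. Cells fixed in 75% ethanol at −20 °C overnight, washed in PBS, and stained with DNA staining solution for 30 min at room temperature in the dark. DNA content analysed immediately by flow cytometry; n = 3.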

Data set [2] has as its system H1975 (L858R T790M) xenografts. In words: H1975 subcutaneous xenograft study. As to conditions: BEBT-109 30 and 60 mg/kg. Format: in vivo, BALB/c nude mouse.
For data set [3], the system named is HCC827 (Del19) xenografts. In words: HCC827 subcutaneous xenograft study. The class given is in vivo, BALB/c nude mouse. The note with it: BEBT-109 60 mg/kg, osimertinib 25 mg/kg (MTD doses). In a few lines: (§1)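 Female BALB/c nude mice, 7–8 weeks old, inoculated subcutaneously in the right armpit with 2–5 × 10⁶ cells/ml in 0.1 ml PBS (PC-9 in 50% matrigel). Randomised at n = 8 per group; oral test compound started at 200–300 mm³. Tumors measured by caliper, with V = length × width²/2; survival followed after treatment.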

In a further data set the test system is PC-9 (Del19) xenografts. In words: PC-9 subcutaneous xenograft study. Format: in vivo, BALB/c nude mouse. The note with it: BEBT-109 60 mg/kg, osimertinib 25 mg/kg (MTD doses). The method in brief: as §1
Data set [4] relates to EGFR A767_V769dupASV-driven Ba/F3 tumor model. Description: Ba/F3 EGFR A767_V769dupASV xenograft study. As to conditions: BEBT-109 40 mg/kg bid, osimertinib 20 mg/kg qd (MTD doses), 14 days, n = 8. Format: in vivo, BALB/c nude mouse.
A short description of data set [5]: Tolerability in xenograft studies. Format: in vivo, BALB/c nude mouse. The note with it: HCC827, PC-9 and exon 20 insertion xenograft models.

With `C=CC(=O)Nc1cc(Nc2nccc(-c3c[nH]c4ccccc34)n2)c(OC)cc1N(C)CCN(C)C` [AZ5104], the IC50 was 2 nM in the data set on PC-9 (Del19), 2 nM in the data set on H1975 (T790M) and 33 nM in the data set on LOVO (wild-type EGFR).

Take `C=CC(=O)Nc1cc(Nc2nccc(-c3cn(C)c4ccccc34)n2)c(OC)cc1N(C)CCN(C)C` [Osimertinib]: the IC50 is 3.9 nM in the data set on H1975 (L858R T790M) and more than 1000 nM in [1]. Besides, the “effect on cell-cycle progression” value in the data set with H1975 cells is listed as “did not change the cell cycle profile”. In addition, in data set [2] (osimertinib 25 mg/kg), the “host mice survival post treatment” value is given as more than 30 days. The tumor regression entry in data set [2] (osimertinib 25 mg/kg (MTD), daily, four weeks) was “complete H1975 tumor regression”; in data set [3], “complete tumor regression”; in the data set on PC-9 (Del19) xenografts, “complete tumor regression”. In addition, the tumor growth entry in data set [4] was “sustained tumor regression was not observed”. The body weight entry in [5] is on record as “Neither drug caused significant body weight loss”.

Source of the values: publication PMC7745057 (Translational Oncology, 2020).
